According to ChEMBL document CHEMBL1772954, “Antifungal, cytotoxic and SAR studies of a series of N-alkyl, N-aryl and N-alkylphenyl-1,4-pyrrolediones and related compounds” (Bioorg Med Chem, 2011):
≈ marks a conversion by molar mass, not a printed value.

Assays:
Type in all cases: functional
[1] = system: Cryptococcus neoformans; assay: Antifungal activity against Cryptococcus neoformans ATCC 32264
Outline: (§1)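 CLSI M27-A3 broth microdilution in RPMI-1640 buffered to pH 7.0 with MOPS. Inoculum 1-5 × 10^3 CFU/mL. Compound twofold dilutions from 250 to 0.24 µg/ml, final DMSO <1%. Incubated at 35 °C in a moist, dark chamber and read at 48 h. MIC is the lowest concentration giving total growth inhibition. For MFC, 5 µL from clear wells was plated in duplicate on SDA; MFC is the lowest concentration with no growth.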

[2] = system: Candida albicans; assay: Antifungal activity against Candida albicans ATCC 10213; outline: as §1
[3] = system: Saccharomyces cerevisiae; assay: Antifungal activity against Saccharomyces cerevisiae ATCC 9763; outline: as §1
[4] = system: Trichophyton rubrum; assay: Antifungal activity against Trichophyton rubrum C 113 2000
Outline: (§2)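 Dermatophytes tested by CLSI M38-A2 microdilution in MOPS-buffered RPMI-1640 at pH 7.0. Inoculum 1-5 × 10^3 CFU/mL; compounds 250 to 0.24 µg/ml in twofold steps, final DMSO <1%. Incubated at 28 °C in a moist, dark chamber and read according to control growth. MIC is the lowest concentration with complete inhibition. MFC is the lowest concentration with no growth after duplicate subculture on SDA.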

[5] = system: Aspergillus flavus; assay: Antifungal activity against Aspergillus flavus ATCC 9170
Outline: (§3)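 Broth microdilution per CLSI M38-A2 in RPMI-1640 with MOPS at pH 7.0. Inoculum 1-5 × 10^3 CFU/mL, with twofold compound dilutions spanning 250-0.24 µg/ml (final DMSO <1%). Plates incubated at 35 °C, moist and dark, and read when the control fungus had grown. MIC is total growth inhibition. MFC comes from subculturing clear wells in duplicate onto SDA.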

[6] = system: Aspergillus fumigatus; assay: Antifungal activity against Aspergillus fumigatus ATCC 26934; outline: as §3
[7] = system: Nannizzia gypsea; assay: Antifungal activity against Microsporum gypseum C 115 2000; outline: as §2
[8] = system: Aspergillus niger; assay: Antifungal activity against Aspergillus niger ATCC 9029; outline: as §3
[9] = system: Trichophyton mentagrophytes; assay: Antifungal activity against Trichophyton mentagrophytes ATCC 9972; outline: as §2
[10] = system: Candida tropicalis; assay: Antifungal activity against Candida tropicalis C 131 2000; outline: as §1

SMILES | MFC [1] [µg/mL] | MIC [1] [µg/mL] | MFC [2] [µg/mL] | MFC [3] [µg/mL] | MIC [3] [µg/mL] | MFC [4] [µg/mL] | MIC [4] [µg/mL] | MFC [5] [µg/mL] | MIC [5] [µg/mL] | MFC [6] [µg/mL] | MIC [6] [µg/mL] | MFC [7] [µg/mL] | MIC [7] [µg/mL] | MFC [8] [µg/mL] | MIC [8] [µg/mL] | MFC [9] [µg/mL] | MIC [9] [µg/mL] | MFC [10] [µg/mL] | MIC [10] [µg/mL] | MIC [2] [µg/mL]
O=C(O)/C=C\C(=O)NCCc1ccccc1 | > 250 | > 250 | > 250 | > 250 | > 250 | > 250 | 250 (≈ 1140 µM) | > 250 | > 250 | > 250 | > 250 | > 250 | 250 (≈ 1140 µM) | > 250 | > 250 | > 250 | > 250 | > 250 | > 250 | 
CC1=CC(O)N(CCCCc2ccccc2)C1=O (configuration not stated) | > 250 | > 250 | > 250 | > 250 | > 250 | > 250 | > 250 | > 250 | > 250 | > 250 | > 250 | > 250 | > 250 | > 250 | > 250 | > 250 | > 250 | > 250 | > 250 | > 250
CC1=CC(=O)N(CCc2ccccc2)C1O (configuration not stated) | > 250 | > 250 | > 250 | > 250 | > 250 | > 250 | > 250 | > 250 | > 250 | > 250 | > 250 | > 250 | > 250 | > 250 | > 250 | > 250 | > 250 | > 250 | > 250 | > 250
O=C(O)/C=C\C(=O)NCc1ccccc1 | > 250 | > 250 | > 250 | > 250 | 250 (≈ 1220 µM) | > 250 | > 250 | > 250 | > 250 | > 250 | > 250 | > 250 | > 250 | > 250 | > 250 | > 250 | > 250 | > 250 | > 250 | 
CC1=CC(=O)N(c2ccccc2)C1O (configuration not stated) | > 250 | 250 (≈ 1320 µM) | > 250 | > 250 | > 250 | > 250 | > 250 | > 250 | > 250 | > 250 | > 250 | > 250 | > 250 | > 250 | > 250 | > 250 | > 250 | > 250 | > 250 | > 250
O=C1C(c2ccccc2)=C(c2ccccc2)C(=O)N1c1ccccc1 | > 250 | > 250 | > 250 | > 250 | > 250 | > 250 | > 250 | > 250 | > 250 | > 250 | > 250 | > 250 | > 250 | > 250 | > 250 | > 250 | > 250 | > 250 | > 250 | > 250
O=C1C=CC(O)N1CCc1ccccc1 (configuration not stated) | > 250 | 62.5 (≈ 308 µM) | 125 (≈ 615 µM) | > 250 | 250 (≈ 1230 µM) | 125 (≈ 615 µM) | 62.5 (≈ 308 µM) | > 250 | > 250 | > 250 | > 250 | 125 (≈ 615 µM) | 62.5 (≈ 308 µM) | > 250 | > 250 | 62.5 (≈ 308 µM) | 31.2 (≈ 154 µM) | > 250 | 250 (≈ 1230 µM) | 62.5 (≈ 308 µM)
O=C1C=CC(O)N1Cc1ccccc1 (configuration not stated) | > 250 | 250 (≈ 1320 µM) | > 250 | > 250 | > 250 | > 250 | > 250 | > 250 | > 250 | > 250 | > 250 | > 250 | > 250 | > 250 | > 250 | > 250 | > 250 | > 250 | > 250 | > 250
C[C@@H]1[C@H](O)[C@@H](C)/C=C/C=C/C=C/C=C/C=C/C=C/C=C/[C@H](O[C@@H]2O[C@H](C)[C@@H](O)[C@H](N)[C@@H]2O)C[C@@H]2O[C@](O)(C[C@@H](O)C[C@@H](O)[C@H](O)CC[C@@H](O)C[C@@H](O)CC(=O)O[C@H]1C)C[C@H](O)[C@H]2C(=O)O [AMPHOTERICIN B] | 0.97 (≈ 1.05 µM) | 0.24 (≈ 0.26 µM) | 1.95 (≈ 2.11 µM) | 1.95 (≈ 2.11 µM) | 0.48 (≈ 0.519 µM) | 0.24 (≈ 0.26 µM) | 0.06 (≈ 0.0649 µM) | 1.95 (≈ 2.11 µM) | 0.48 (≈ 0.519 µM) | 0.97 (≈ 1.05 µM) | 0.48 (≈ 0.519 µM) | 0.48 (≈ 0.519 µM) | 0.12 (≈ 0.13 µM) | 3.9 (≈ 4.22 µM) | 0.48 (≈ 0.519 µM) | 0.24 (≈ 0.26 µM) | 0.06 (≈ 0.0649 µM) | 0.97 (≈ 1.05 µM) | 0.48 (≈ 0.519 µM) | 0.97 (≈ 1.05 µM)
CC1=C(C)C(=O)N(CCCc2ccccc2)C1=O | 250 (≈ 1030 µM) | 125 (≈ 514 µM) | > 250 | > 250 | > 250 | 250 (≈ 1030 µM) | 62.5 (≈ 257 µM) | > 250 | > 250 | > 250 | > 250 | 250 (≈ 1030 µM) | 125 (≈ 514 µM) | > 250 | > 250 | > 250 | 250 (≈ 1030 µM) | > 250 | > 250 | > 250
O=C1CCC(=O)N1CCCCc1ccccc1 | > 250 | > 250 | > 250 | > 250 | > 250 | > 250 | > 250 | > 250 | > 250 | > 250 | > 250 | > 250 | > 250 | > 250 | > 250 | > 250 | > 250 | > 250 | > 250 | > 250
CC(=O)N1CCN(c2ccc(OCC3COC(Cn4ccnc4)(c4ccc(Cl)cc4Cl)O3)cc2)CC1 (configuration not stated) [KETOCONAZOLE] | 1.95 (≈ 3.67 µM) | 0.24 (≈ 0.452 µM) | 1.95 (≈ 3.67 µM) | 0.97 (≈ 1.83 µM) | 0.48 (≈ 0.903 µM) | 0.12 (≈ 0.226 µM) | 0.03 (≈ 0.0565 µM) | 3.9 (≈ 7.34 µM) | 0.48 (≈ 0.903 µM) | 3.9 (≈ 7.34 µM) | 0.12 (≈ 0.226 µM) | 0.24 (≈ 0.452 µM) | 0.06 (≈ 0.113 µM) | 1.95 (≈ 3.67 µM) | 0.24 (≈ 0.452 µM) | 0.12 (≈ 0.226 µM) | 0.03 (≈ 0.0565 µM) | 0.97 (≈ 1.83 µM) |  | 0.48 (≈ 0.903 µM)
CC1=CC(O)N(c2ccccc2)C1=O (configuration not stated) | > 250 | > 250 | > 250 | > 250 | > 250 | > 250 | > 250 | > 250 | > 250 | > 250 | > 250 | > 250 | > 250 | > 250 | > 250 | > 250 | > 250 | > 250 | > 250 | > 250
